SUMO1-SIM PPI: alters human SUMO1 binding to SIM partners | AID 602429 | inhibition, % at 20 µM | P63165 | SUMO1 binding to a labelled peptide, TR-FRET, 1 h | hit rate 0.33% among 360,000; in the data active = inhibition above about 37%
DNMT1 inh: blocks human DNA methyltransferase DNMT1. DNMT1 molecular beacon, Hinp1I cleavage, fluorescence. P26358. inhibition (reported as % activation of signal), % at 10 µM. AID 588458. hit rate 0.83% among 360,000; in the data active = inhibition above about 50%
LMPTP inh: blocks human LMPTP phosphatase | hit rate 0.22% among 360,000 | inhibition, % at 20 µM | recombinant LMPTP-A, OMFP fluorogenic substrate, fluorescence intensity | P24666 | AID 651560;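 active = compounds that cut the enzyme signal by at least half of the control window in the single-dose screen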
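Test system: LMPTP-A phosphatase enzyme. Amount: LMPTP-A at 0.625 nM final in the reaction. Reagent: OMFP substrate, 400 µM final. Times: 50 min at room temperature. Signal: endpoint fluorescence intensity from OMFP dephosphorylation. Read-out basis: % inhibition. Benchmarks: no-enzyme and uninhibited controls.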
STEP inh: blocks human striatal-enriched tyrosine phosphatase. P54829. hit rate 0.25% among 360,000. recombinant STEP, OMFP fluorogenic substrate, fluorescence. AID 588621. inhibition, % at 20 µM;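 active = inhibition at 20 µM, scaled per plate between control wells, above about 37%, limit read from the data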
Target sequence (P54829 whole entry, looked up): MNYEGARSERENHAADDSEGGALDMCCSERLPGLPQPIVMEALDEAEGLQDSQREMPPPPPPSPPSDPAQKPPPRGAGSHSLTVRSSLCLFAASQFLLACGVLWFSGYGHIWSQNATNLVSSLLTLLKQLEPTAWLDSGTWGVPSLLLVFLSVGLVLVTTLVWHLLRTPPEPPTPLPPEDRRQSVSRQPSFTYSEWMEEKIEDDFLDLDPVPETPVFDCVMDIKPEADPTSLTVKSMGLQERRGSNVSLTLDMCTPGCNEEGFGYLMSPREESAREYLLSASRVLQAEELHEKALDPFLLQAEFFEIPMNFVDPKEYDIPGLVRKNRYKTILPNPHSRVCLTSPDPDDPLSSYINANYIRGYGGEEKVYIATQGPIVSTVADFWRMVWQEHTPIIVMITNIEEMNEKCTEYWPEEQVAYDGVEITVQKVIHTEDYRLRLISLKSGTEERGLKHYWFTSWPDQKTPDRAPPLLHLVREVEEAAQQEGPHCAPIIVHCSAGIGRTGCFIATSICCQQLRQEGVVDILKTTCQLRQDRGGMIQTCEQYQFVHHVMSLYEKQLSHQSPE
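Also added – OMFP at 25 µM · Test system – STEP tyrosine phosphatase · Technique – FITC-channel fluorescence of OMFP product · Schedule – 20 min at room temperature, dark · Evaluation – control-normalized % inhibition with plate pattern correction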
Scp1 inh: inhibitors of human Scp-1 phosphatase | Q9GZU7 | Recombinant Scp1, phosphopeptide, malachite green phosphate absorbance | inhibition, % at 20 µM | hit rate 0.88% among 340,000 | AID 493091;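 active = inhibition above about 50% at 20 µM, limit read from the data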
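Test system: SCP-1 catalytic domain; Buffer or medium: Acidic Tris acetate buffer with magnesium and detergent; Also added: Phosphorylated 17-residue peptide substrate; Compound: single 20 µM dose, 1% DMSO; Schedule: enzyme reaction 45 min at room temperature, colour 5 min, stabilisation 30 min; Signal: Phosphate-binding colour reagent, absorbance read at 630 nm.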
DNMT1 inh conf: DNMT1 inhibition confirmation, single concentration | shares compounds with DNMT1 inh | DNMT1 molecular beacon HinP1I cleavage, fluorescence | inhibition, % at 10 µM | hit rate 8% among 2,300 | AID 602385;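 active = average inhibition of at least 30% in the single-concentration confirmation test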
DNMT1 interf: beacon fluorescence artifact counter-screen; hit rate 1% among 2,300; shares compounds with DNMT1 inh; activation (fluorescence interference), % at 10 µM; DNMT1 molecular beacon spectral interference counterscreen, fluorescence 485/520;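 active = activation of at least 30% at 10 µM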;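 also: DNMT1 catalytic domain with a HinP1I cleavage step and a FAM/dabcyl DNA beacon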
Large screens that a line does not name were inactive (follow-up assays come after a bar, where shown). The list is not random: actives were taken first. Their share in the collection is about 1.7%.

CSc1nc(NCC(C)O)c2c3c(sc2n1)CN(C)CC3 (configuration not stated)	none
Cc1ccc(NC(=O)COC(=O)c2ccc(NC(=O)CC#N)cc2)cc1S(=O)(=O)N1CCOCC1	none
CC(Sc1nc2ccc(C(=O)c3ccccc3)cc2[nH]1)C(=O)O (configuration not stated)	DNMT1 inh 81.3 | DNMT1 inh conf inactive | DNMT1 interf inactive
Nc1sc(-c2ccccc2)cc1C(=O)N1CCNCC1	none (no result: DNMT1 inh, STEP inh, Scp1 inh)
O=C(CCN=C1NS(=O)(=O)c2ccccc21)OCc1ccccc1	none
CC(C)CN(C(=O)Cn1ccccc1=O)C1CCS(=O)(=O)C1 (configuration not stated)	none
COC(=O)[C@]12C(=O)NC[C@H](CN1c1ccc(C(F)(F)F)cc1)N2C	none
O=C(Nc1cccc(S(=O)(=O)N2CCOCC2)c1)c1cc(S(=O)(=O)N2CCOCC2)c(Cl)cc1Cl	none
O=C(COc1ccc2c3c(c(=O)oc2c1)CCCC3)NCc1ccncc1	none
O=C(COC(=O)C1CC(=O)N(Cc2ccco2)C1)c1ccc(OC(=O)c2ccco2)cc1 (configuration not stated)	DNMT1 inh 76, Scp1 inh 81 | DNMT1 inh conf inactive | DNMT1 interf inactive
CC(=O)c1sc2nc(-c3ccco3)ccc2c1N	DNMT1 inh 67, Scp1 inh 79 | DNMT1 inh conf inactive | DNMT1 interf inactive
CC[C@]12C(=O)N(C)C[C@H]([C@@H]3C(=O)N(Cc4ccccc4)C(=O)[C@@H]31)N2C(=O)c1ccccc1	none
Cc1cc2c(cc1C)-n1nnnc1C(N(C)Cc1ccccc1)C(=O)N2 (configuration not stated)	none (no result: DNMT1 inh, STEP inh, Scp1 inh)
CC(=O)c1ccc(N(CC(=O)Nc2cc(C)on2)S(=O)(=O)c2ccc(C)cc2)cc1	none
Cc1cc(C)n2c(Br)c(CSc3nc4ccccc4o3)nc2n1	DNMT1 inh 59 | DNMT1 inh conf inactive | DNMT1 interf inactive
CC1CCCC(C)N1C(=O)COC(=O)c1nn(C)c(=O)c2ccccc12 (configuration not stated)	none
O=C(Nc1ccc(S(=O)(=O)NCc2ccco2)cc1)c1cccc(F)c1	DNMT1 inh 84 | DNMT1 inh conf inactive | DNMT1 interf inactive
O=C(OCc1ccccc1)N1CCC2CC1c1ccc(-c3cccc(F)c3)cc12 (configuration not stated)	none (no result: Scp1 inh)
CN(C)c1ccc(CNC(=O)C2Cc3c(-c4cccc(C(N)=O)c4)ccnc3O2)cc1 (configuration not stated)	none (no result: Scp1 inh)
CCn1c(CC(=O)Nc2ccccc2F)nnc1SCC(=O)N1CCN(c2ccccc2)CC1	DNMT1 inh 77 | DNMT1 inh conf inactive | DNMT1 interf inactive
Cc1noc(C)c1CCC(=O)NC1CCCN(Cc2ccc(CC(C)C)cc2)C1 (configuration not stated)	DNMT1 inh 53 | DNMT1 inh conf inactive | DNMT1 interf inactive
O=C(CC[C@H]1O[C@@H](n2ccc(=O)[nH]c2=O)[C@H](O)[C@@H]1O)N1CCN(Cc2cccc3ccccc23)CC1	DNMT1 inh 85.0 (no result: Scp1 inh) | DNMT1 inh conf inactive | DNMT1 interf inactive
CCN1CCc2nc(NC(=O)C(c3ccccc3)c3ccccc3)sc2C1	DNMT1 inh 63 | DNMT1 inh conf inactive | DNMT1 interf inactive
Nc1ccc(Nc2ccccc2)c(S(=O)(=O)O)c1	SUMO1-SIM PPI 58, DNMT1 inh 97, LMPTP inh 70, STEP inh 97, Scp1 inh 83 | DNMT1 inh conf inactive | DNMT1 interf inactive
O=C(NCCc1ccccc1O)c1cc2c(cc1[N+](=O)[O-])OCO2	none | DNMT1 inh conf inactive | DNMT1 interf inactive
COc1ccc(-c2noc(CCC(=O)N3CCC(c4cc(C)ccc4C)CC3)n2)cc1	none | DNMT1 inh conf inactive | DNMT1 interf inactive
CCCC[N+](C)(C)CCC(=O)NC(C)(C)CS(=O)(=O)[O-]	DNMT1 inh 66 | DNMT1 inh conf inactive | DNMT1 interf inactive
COc1ccc(-c2c(C#Cc3ccc(N(C)C)cc3)c3ccccc3n2C)cc1	DNMT1 inh 57 | DNMT1 inh conf inactive | DNMT1 interf inactive
COc1ccc(C(CNC(=O)c2ccc(S(=O)(=O)Nc3cccc(C)c3C)cc2)N2CCOCC2)cc1 (configuration not stated)	DNMT1 inh 95 | DNMT1 inh conf inactive | DNMT1 interf inactive
CCOc1cc(/C=C/C(=O)c2ccc(OC)c(CN3CCOCC3)c2)cc(Br)c1O	none
O=C(N/N=C/c1ccc([N+](=O)[O-])o1)c1cc2c(ccc3ccccc32)o1	DNMT1 inh 84.9, LMPTP inh 79.1, STEP inh 95.3, Scp1 inh 93.7 | DNMT1 inh conf inactive | DNMT1 interf inactive

Assay outcomes (PubChem BioAssay)
